This passage reports cytotoxicity results from ChEMBL document CHEMBL4513216, “Probing the Open Global Health Chemical Diversity Library for Multistage-Active Starting Points for Next-Generation Antimalarials” (ACS Infect Dis, 2020).

A short description of this data set: Toxicity liver stage against HepG2, at 10uM. The format is cell-based. Also on record: test concentration 10 uM, cell line HepG2-A16-CD81EGFP. The settings on record: human, HepG2-A16-CD81EGFP cells; read-out: INHIBITION
In short, it runs like this: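 Uninfected HepG2-A16-CD81EGFP cells, 3 × 10^3 per well, 1536-well, plated on prespotted compound at 10 μM final, parasite-free screening media added to match infected plates; puromycin 10 μM positive, DMSO 0.5% negative; run in parallel with 48 h PbLuc assay at 37 °C, 5% CO2; viability by CellTiter-Glo luminescence, normalized to controls.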

As for `O=C(O)c1cccnc1CN1CCCCC1CCc1cccc(O)c1` (stereo unspecified), the cytotoxicity at 10 µM was -1.84%.

With `CC1N(C)C(=O)COC12CCN(C(=O)Cc1ccsc1)CC2` (stereo unspecified), the cytotoxicity at 10 µM was 2.81%.

For the molecule `COc1ccc(CNCC(C)Oc2ccccn2)cc1Br` (stereo unspecified), the cytotoxicity at 10 µM was -10.2%.

For `Cc1cc(NC(=O)N2CCCC2C(C)(C)O)c2ncccc2c1` (stereo unspecified), the cytotoxicity at 10 µM turned out to be 6.87%.

Regarding `CC(C)c1noc(CN(C)C(=O)c2ncn[nH]2)n1`, the cytotoxicity at 10 µM is 6.2%.

Regarding `O=C(NCCNc1ccccn1)Nc1cc(C(F)(F)F)c[nH]c1=O`, the cytotoxicity at 10 µM is -16.5%.

For the molecule `CNC(=O)[C@@H]1C[C@@H](N)CN1C1CCN(Cc2ccccn2)CC1`, the cytotoxicity at 10 µM was -53.5%.

As for `Cc1csc(C2CCCN(C(=O)c3cccc4c3OCO4)C2)n1` (stereo unspecified), the cytotoxicity at 10 µM was -4.11%.

In the case of `CCSCC(C)NCc1nn(C)c2ccc(C)cc12` (stereo unspecified), the cytotoxicity at 10 µM amounted to 1.71%.

For the molecule `CN(C)C(=O)c1cc2ncc(C(=O)NC3CCCC3)cc2n1C`, the cytotoxicity at 10 µM was -2.63%.

Turning to `CSc1ccc(-c2nc(CN3CCC(NC(C)=O)C3)c(C)o2)cc1` (stereo unspecified), the cytotoxicity at 10 µM is 1.24%.

For `CN1CCN(C(=O)c2nc3c(s2)CCCN3C(=O)C2CC2)CC1`, the cytotoxicity at 10 µM is 1.82%.

`Cc1nn(C)c2nc(N(Cc3nccs3)C3CC3)sc12`: the cytotoxicity at 10 µM was -45.9%.

As for `Cc1nc(C)n(CC2CCCN(CCOc3ccc(C#N)cc3)C2)n1` (stereo unspecified), the cytotoxicity at 10 µM was -1.55%.

As to `CN(C)S(=O)(=O)N1CC[C@]2(O)CCN(c3nc4ccccc4s3)C[C@@H]2C1`, the cytotoxicity at 10 µM was -1.82%.

As for `Cn1cc(C(=O)NCc2cncc3c2CCN(S(C)(=O)=O)C3)cn1`, the cytotoxicity at 10 µM is -105%.

In the case of `COc1cccc(CC(=O)N2CCCSCC2CN2CCCC2)c1` (stereo unspecified), the cytotoxicity at 10 µM is -1.42%.

Turning to `O=C(CNc1ccc(F)cc1OCC(F)(F)F)NCc1ccco1`, the cytotoxicity at 10 µM turned out to be 7.35%.

In the case of `CCN1CCN(c2ccc(CNC(=O)c3ccccc3F)cn2)CC1`, the cytotoxicity at 10 µM is -16.4%.

In the case of `COCCC1(CO)CCCN(CCCc2ccccc2)C1` (stereo unspecified), the cytotoxicity at 10 µM is -1.4%.

As to `CCO[C@@H]1CC[C@H]2[C@H]1OCCN2CCOCc1ccccc1`, the cytotoxicity at 10 µM was -111%.

Turning to `CC(c1nnc(-c2cccs2)o1)N1CCn2c(nnc2C2CC2)C1` (stereo unspecified), the cytotoxicity at 10 µM is 17.7%.

On to `Cc1nc(-c2nnc[nH]2)sc1C(=O)N1CCCC1CC(C)(C)C` (stereo unspecified), for which the cytotoxicity at 10 µM was 12.1%.

For the molecule `CCN(CC)c1ncc(CNC2CCc3ncnn3C2)s1` (stereo unspecified), the cytotoxicity at 10 µM is -1.06%.

`O=C(c1ccc[nH]1)N1CCn2cc(Cn3cccn3)nc2C1`: the cytotoxicity at 10 µM was -81.9%.

Consider `CC(C)n1cc(C(=O)NCCc2cn3ccsc3n2)cn1`, for which the cytotoxicity at 10 µM came to 8.67%.

Consider `CN1CCN(C(=O)c2nnc3ccc(Cl)cc3n2)CC1`, for which the cytotoxicity at 10 µM amounted to 6.28%.

For `CN(C(=O)c1cnc(N2CCOCC2)nc1)C1Cc2ccccc2C1`, the cytotoxicity at 10 µM is -3.97%.

In the case of `CCc1oc(C(=O)N2CCC(N(CC)C(C)=O)C2)cc1CN(CC)CC` (stereo unspecified), the cytotoxicity at 10 µM came to 8.31%.

On to `O=C(CCN1CCN(c2ccc3nncn3n2)CC1)NC1CCCC1`, for which the cytotoxicity at 10 µM is -27.5%.

Consider `O=C([C@@H]1COC[C@H]2CN(C3CCOCC3)C[C@H]21)N1CCCCO1`, for which the cytotoxicity at 10 µM was -6.28%.

Consider `COCC(=O)NC(c1ccc(Cl)cc1)c1noc(C)n1` (stereo unspecified), for which the cytotoxicity at 10 µM turned out to be 6.66%.

In the case of `Cc1cc(NC(=O)NCC(O)c2ccc(Cl)cc2Cl)n(C)n1` (stereo unspecified), the cytotoxicity at 10 µM is -5.38%.

Take `CC(=O)N(Cc1ncc(C)o1)C1CCN(Cc2ccccc2F)C1` (stereo unspecified): the cytotoxicity at 10 µM was -8.08%.

With `O=c1ccc(-c2cccs2)nn1CN1CCc2ccccc2C1`, the cytotoxicity at 10 µM was found to be 14.3%.

Consider `CNc1ncc(CN(C)C(=O)[C@@]23CNC[C@@H]2CN(C(=O)C2CC2)C3)cn1`, for which the cytotoxicity at 10 µM stood at 4.67%.

On to `CS(=O)(=O)NC[C@@H]1OC[C@H]2CN(Cc3ccsc3)CC[C@H]21`, for which the cytotoxicity at 10 µM was determined as 14.3%.

Regarding `CCc1nnc(CN(C)c2nc(C3CCCC3)nc3c2cnn3C)o1`, the cytotoxicity at 10 µM is -11.3%.

Consider `Cc1cncc(C2CCCN(C(=O)c3cnco3)C2)n1` (stereo unspecified), for which the cytotoxicity at 10 µM is -6.94%.

With `CCCc1nnsc1C(=O)N1CCN(CC(O)c2ccco2)CC1` (stereo unspecified), the cytotoxicity at 10 µM is -7.86%.

For `CCc1ccc(CNCC2CCN(CCO)CC2)cc1`, the cytotoxicity at 10 µM was -6.73%.

As to `Cc1nnc(CN(C)Cc2nc3c(s2)CCCC3)o1`, the cytotoxicity at 10 µM was -1.42%.

For `COc1ccc(CCC(=O)N2CCNCC2C(=O)N2CCOCC2)cc1` (stereo unspecified), the cytotoxicity at 10 µM turned out to be 4.34%.

Consider `CC(C)c1nnc(CNc2nc(-c3cccnc3)nc3c2CCC3)n1C`, for which the cytotoxicity at 10 µM was found to be 8.74%.

Regarding `Cc1ccc(Cl)cc1NCc1nc2[nH]c(C)c(C)c(=O)n2n1`, the cytotoxicity at 10 µM was -4.96%.

For the molecule `O=C(c1cccc(O)c1)N1C[C@@H](CN2CCCCC2)[C@@H](CO)C1`, the cytotoxicity at 10 µM is -2.88%.

With `Cc1cc(S(C)(=O)=O)c(C)c(S(=O)(=O)N2CCCC(C)C2)c1` (stereo unspecified), the cytotoxicity at 10 µM came out at 22.6%.

For `CCN(CC)c1ccc(NS(=O)(=O)c2cccnc2)cn1`, the cytotoxicity at 10 µM amounted to 3.8%.

In the case of `CC(C)c1nccn1C(C)C(=O)NC1CCOCC1` (stereo unspecified), the cytotoxicity at 10 µM is -2.07%.

Turning to `CC(C)CN1CCn2c(COCc3cccnc3)nnc2C1`, the cytotoxicity at 10 µM came out at 5.8%.

On to `Nc1nccnc1C(=O)NC1CCN(Cc2ccccc2)C1` (stereo unspecified), for which the cytotoxicity at 10 µM is 11.9%.

On to `COC(=O)c1ccc(N2CCN(C(=O)c3cnccn3)C(C)C2)cc1` (stereo unspecified), for which the cytotoxicity at 10 µM was -12.9%.

Consider `COc1cc(N2CCc3ncnc(-c4cnn(C)c4)c3CC2)ncn1`, for which the cytotoxicity at 10 µM amounted to 8.46%.

Regarding `CNCc1n[nH]c(=O)n1-c1cccc(Cl)c1Cl`, the cytotoxicity at 10 µM stood at 0.396%.

In the case of `Cc1c(F)cccc1S(=O)(=O)N(C)CC(C)O` (stereo unspecified), the cytotoxicity at 10 µM came to 4.98%.

For the molecule `CCC(N)C(=O)N1CCC(OCc2ccc(Cl)c(Cl)c2)CC1` (stereo unspecified), the cytotoxicity at 10 µM was -12%.

As for `c1cc(CN2CCc3ncc(CN4CCOCC4)n3CC2)cs1`, the cytotoxicity at 10 µM was -0.269%.

For `CN(CCN1CCN(c2ccccc2)CC1)C(=O)Nc1ccccn1`, the cytotoxicity at 10 µM came out at 6.37%.

Consider `CCNC(=O)NC(=O)CN(CC(C)O)c1ccccc1` (stereo unspecified), for which the cytotoxicity at 10 µM turned out to be 1.32%.

As for `NC(=O)CCC1CCCN(c2ncnc3c2Cc2ccccc2OC3)C1` (stereo unspecified), the cytotoxicity at 10 µM was determined as 0.721%.

Turning to `Cc1ccc(OCCN(C)Cc2nc3c(cnn3C)c(=O)[nH]2)cc1`, the cytotoxicity at 10 µM is -3.44%.

Regarding `Cc1nc(N2CCOCC2)nc(C)c1NC(=O)c1ccco1`, the cytotoxicity at 10 µM was determined as 1.9%.

Regarding `Cc1ccc(CN2CCN(c3cc(NCCO)ncn3)CC2CCO)o1` (stereo unspecified), the cytotoxicity at 10 µM amounted to 7.11%.

With `CN(C)CCN1CCCC12CCN(C(=O)c1cccnc1)CC2`, the cytotoxicity at 10 µM was found to be 4.68%.

For `CCN(C)CC1CCN(S(=O)(=O)c2cc(C)c(F)cc2Cl)C1` (stereo unspecified), the cytotoxicity at 10 µM was -8.38%.

Regarding `COc1cc(C(=O)N(CCC#N)Cc2ccccn2)cc(OC)c1C`, the cytotoxicity at 10 µM was -15.1%.

Consider `CCn1c(N)nc2cc(C(=O)N3CCC(N4CCCC4)CC3)cnc21`, for which the cytotoxicity at 10 µM is -1.56%.

Consider `CC(C)NC(=O)c1ccc2c(c1)C1(CCN(C(C)C)CC1)C(=O)N2`, for which the cytotoxicity at 10 µM was -7.47%.

For the molecule `CC(C)(C)CC(=O)NC[C@H]1OC[C@@H](NCc2ccccn2)[C@@H]1O`, the cytotoxicity at 10 µM was -5.28%.

`CCN1CCN(CCCNC(=O)c2cc3ccc(C)cc3nc2C)CC1`: the cytotoxicity at 10 µM is 5.33%.

`COc1cc(F)c(S(=O)(=O)Nc2cnc(O)cc2C)cc1OC`: the cytotoxicity at 10 µM came to 5.66%.
